Laboratory results reported in ChEMBL document CHEMBL1143047, “Aminoglycoside antibiotic derivatives: preparation and evaluation of toxicity on cochlea and vestibular tissues and antimicrobial activity” (Bioorg Med Chem, 2007).
Calls of active or inactive are those of the source.

Key:
Cavia porcellus [1] = species: Cavia porcellus; assay: Ototoxicity assessed as vestibular damage in Albino guinea pig with transtympanic application in right ear relative to left ear control; format: toxicity, organism-based; design: concentration or dose not given beside the values; conditions: in vivo, other
Outline: (§1)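 Albino guinea pigs (400–600 g) screened by Preyer reflex and otoscopy, with DPOAE/BEAP thresholds up to 5 dB in both ears under ketamine 65 mg/kg. Right ear got a transtympanic sample (0.08–0.10 mL, 0.22 mmol/mL, in water or DMSO); left ear got saline or DMSO; 06 animals. Cochlear hair cells and vestibule (semicircular channels, utriculus, sacculus) scored by SEM after glutaraldehyde/osmium fixation.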

Escherichia coli = assay: Antimicrobial activity against Escherichia coli ATCC 25922 at 15 mg/ml after 24 hrs by micro dilution method; format: functional, organism-based
Outline: (§2)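 Broth microdilution with about 5 × 10^4 CFU/mL per well. Compounds were dissolved in sterile water or in 10% DMSO/water and tested at 15 mg/mL in duplicate. Incubation was 24 h at 35 °C. Growth was scored qualitatively by medium turbidity (growth or no growth) against an inoculated-medium positive control and a medium-only negative control.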

[2] = tested on: Staphylococcus epidermidis; assay: Antimicrobial activity against Staphylococcus epidermidis ATCC 12228 at 15 mg/ml after 24 hrs by micro dilution method; format: functional, organism-based; outline: as §2
Pseudomonas aeruginosa = assay: Antimicrobial activity against Pseudomonas aeruginosa ATCC 27853 at 15 mg/ml after 24 hrs by micro dilution method; format: functional, organism-based; outline: as §2
Micrococcus luteus = assay: Antimicrobial activity against Micrococcus luteus ATCC 9341 at 15 mg/ml after 24 hrs by micro dilution method; format: functional, organism-based; outline: as §2
Staphylococcus aureus = assay: Antimicrobial activity against Staphylococcus aureus ATCC 6538 at 15 mg/ml after 24 hrs by micro dilution method; format: functional, organism-based; outline: as §2
Cavia porcellus [3] = species: Cavia porcellus; assay: Ototoxicity assessed as cochlear outer cells damage in Albino guinea pig with transtympanic application in right ear relative to left ear control; format: toxicity, organism-based; design: concentration or dose not given beside the values; conditions: other; outline: as §1
Cavia porcellus [4] = species: Cavia porcellus; assay: Ototoxicity assessed as cochlear inner cells damage in Albino guinea pig with transtympanic application in right ear relative to left ear control; format: toxicity, organism-based; design: concentration or dose not given beside the values; conditions: other; outline: as §1

Structure (SMILES): CC(=O)NC[C@H]1O[C@H](O[C@@H]2[C@@H](O)[C@H](O)[C@@H](NC(C)=O)C[C@H]2NC(C)=O)[C@H](NC(C)=O)[C@@H](O)[C@@H]1O
- Activity (Cavia porcellus [1]): 0%
- Activity (Escherichia coli): Active
- Activity [2]: Active
- Activity (Pseudomonas aeruginosa): inactive
- Activity (Micrococcus luteus): Active
- Activity (Staphylococcus aureus): Active
- Activity (Cavia porcellus [3]): 0%
- Activity (Cavia porcellus [4]): 0%

Structure (SMILES): N[C@@H]1C[C@H](N)[C@@H](O)[C@H](O)[C@H]1O
- Activity (Cavia porcellus [1]): 0%
- Activity (Escherichia coli): inactive
- Activity [2]: inactive
- Activity (Pseudomonas aeruginosa): inactive
- Activity (Micrococcus luteus): Active
- Activity (Staphylococcus aureus): inactive
- Activity (Cavia porcellus [3]): 0%
- Activity (Cavia porcellus [4]): 0%

Structure (SMILES): COc1ccc(/C=N\[C@H]2[C@@H](O[C@@H]3[C@@H](O)[C@H](O)[C@@H](/N=C/c4ccc(OC)cc4)C[C@H]3/N=C/c3ccc(OC)cc3)O[C@H](C/N=C/c3ccc(OC)cc3)[C@@H](O)[C@@H]2O)cc1
- Activity (Cavia porcellus [1]): 0%
- Activity (Cavia porcellus [3]): 0%
- Activity (Cavia porcellus [4]): 100%

Structure (SMILES): NC[C@@H]1O[C@H](O[C@H]2[C@@H](O)[C@H](O[C@@H]3[C@@H](O)[C@H](N)C[C@H](N)[C@H]3O[C@H]3O[C@H](CN)[C@@H](O)[C@H](O)[C@H]3N)O[C@@H]2CO)[C@H](N)[C@@H](O)[C@@H]1O [FRAMYCETIN]
- Activity (Cavia porcellus [1]): 50%
- Activity (Escherichia coli): Active
- Activity [2]: Active
- Activity (Pseudomonas aeruginosa): Active
- Activity (Micrococcus luteus): Active
- Activity (Staphylococcus aureus): Active
- Activity (Cavia porcellus [3]): 100%
- Activity (Cavia porcellus [4]): 0%

Structure (SMILES): O=C(NC[C@H]1O[C@H](O[C@@H]2[C@@H](O)[C@H](O)[C@@H](NC(=O)OCc3ccccc3)C[C@H]2NC(=O)OCc2ccccc2)[C@H](NC(=O)OCc2ccccc2)[C@@H](O)[C@@H]1O)OCc1ccccc1
- Activity (Cavia porcellus [1]): 0%
- Activity (Cavia porcellus [3]): 100%
- Activity (Cavia porcellus [4]): 0%

Structure (SMILES): COC(=O)NC[C@H]1O[C@H](O[C@@H]2[C@@H](O)[C@H](O)[C@@H](NC(=O)OC)C[C@H]2NC(=O)OC)[C@H](NC(=O)OC)[C@@H](O)[C@@H]1O
- Activity (Cavia porcellus [1]): 0%
- Activity (Cavia porcellus [3]): 0%
- Activity (Cavia porcellus [4]): 0%

Structure (SMILES): COC1OC[C@@H](O)[C@@H](O[C@H]2O[C@@H](CN)[C@@H](O)[C@H](O)[C@H]2N)[C@H]1O (some centres undefined) [METHYL-NEOBIOSAMINIDE B]
- Activity (Cavia porcellus [1]): 100%
- Activity (Escherichia coli): Active
- Activity [2]: Active
- Activity (Pseudomonas aeruginosa): Active
- Activity (Micrococcus luteus): Active
- Activity (Staphylococcus aureus): Active
- Activity (Cavia porcellus [3]): 0%
- Activity (Cavia porcellus [4]): 0%

Structure (SMILES): NC[C@H]1O[C@H](O[C@H]2[C@H](O)[C@@H](O)[C@H](N)C[C@@H]2N)[C@H](N)[C@@H](O)[C@@H]1O [NEAMINE]
- Activity (Cavia porcellus [1]): 100%
- Activity (Escherichia coli): Active
- Activity [2]: Active
- Activity (Pseudomonas aeruginosa): Active
- Activity (Micrococcus luteus): Active
- Activity (Staphylococcus aureus): Active
- Activity (Cavia porcellus [3]): 100%
- Activity (Cavia porcellus [4]): 0%
